Measured values: ChEMBL document CHEMBL1157693, “Microwave assisted synthesis and antimicrobial activity of 2-quinoxalinone-3-hydrazone derivatives” (2010)
In brackets after ≈: the same amount, converted by molar mass. Activity calls are given as the source filed them. No cut-off for these calls is given here.

Key:
Format in all cases: functional
[1] = system: Geobacillus stearothermophilus; test: Antibacterial activity against Bacillus stearothermophilus NCIB 8222 after 24 hrs by agar well diffusion method
How it was run: (§1)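 Agar well diffusion. Clinical isolates were first checked for viability, then grown in nutrient broth for 8 h at 37 °C. About 0.2 ml of broth culture was mixed into 18 ml molten diagnostic sensitivity test agar cooled to 45 °C and poured into plates. Compounds in DMSO went into bored wells, with streptomycin as reference. Plates stood 1 h for diffusion, then were incubated upright at 37 °C for 24 h. Clear inhibition zones were read in mm.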

Bacillus cereus [2] = test: Antibacterial activity against Bacillus cereus NCIB 6349 after 72 hrs; details: NCIB 6349, 72 h
How it was run: (§2)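 MIC by the Russell and Furr method, run on selected Gram-positive and Gram-negative strains. Once the agar had set and its surface had dried, nutrient agar plates were streaked with overnight broth cultures. They were incubated at 37 °C for up to 72 h and scored for presence or absence of growth.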

Klebsiella pneumoniae [3] = test: Antibacterial activity against Klebsiella pneumoniae NCIB 418 after 72 hrs; details: NCIB 418, 72 h; how it was run: as §2
Shigella dysenteriae [4] = test: Antibacterial activity against Shigella dysenteriae after 72 hrs
How it was run: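 MIC by agar dilution: compound-containing nutrient agar was set and surface-dried, then streaked with overnight broth culture of the clinical isolate. Incubated at 37 °C for up to 72 h and scored for presence or absence of growth. Streptomycin was the reference.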

Staphylococcus aureus [5] = test: Antibacterial activity against Staphylococcus aureus NCIB 8588 after 24 hrs by agar well diffusion method; how it was run: as §1
Bacillus subtilis [6] = test: Antibacterial activity against Bacillus subtilis NCIB 3610 after 24 hrs by agar well diffusion method; how it was run: as §1
Staphylococcus aureus [7] = test: Antibacterial activity against Staphylococcus aureus NCIB 8588 after 72 hrs; how it was run: as §2
Escherichia coli [8] = test: Antibacterial activity against Escherichia coli NCIB 86 after 24 hrs by agar well diffusion method; how it was run: as §1
Bacillus cereus [9] = test: Antibacterial activity against Bacillus cereus NCIB 6349 after 24 hrs by agar well diffusion method; how it was run: as §1
Candida albicans = test: Antifungal activity against Candida albicans after 3 days by agar well diffusion method
Shigella dysenteriae [10] = test: Antibacterial activity against Shigella dysenteriae after 24 hrs by agar well diffusion method
Bacillus anthracis [11] = test: Antibacterial activity against Bacillus anthracis after 24 hrs by agar well diffusion method
Pseudomonas fluorescens = test: Antibacterial activity against Pseudomonas fluorescens NCIB 3756 after 24 hrs by agar well diffusion method; how it was run: as §1
Bacillus subtilis [12] = test: Antibacterial activity against Bacillus subtilis NCIB 3610 after 72 hrs; details: NCIB 3610, 72 h; how it was run: as §2
Bacillus anthracis [13] = test: Antibacterial activity against Bacillus anthracis after 72 hrs
Pseudomonas aeruginosa = test: Antibacterial activity against Pseudomonas aeruginosa NCIB 950 after 24 hrs by agar well diffusion method; how it was run: as §1
[14] = system: Geobacillus stearothermophilus; test: Antibacterial activity against Bacillus stearothermophilus NCIB 8222 after 72 hrs; details: NCIB 8222, 72 h; how it was run: as §2
Klebsiella pneumoniae [15] = test: Antibacterial activity against Klebsiella pneumoniae NCIB 418 after 24 hrs by agar well diffusion method; how it was run: as §1
Escherichia coli [16] = test: Antibacterial activity against Escherichia coli NCIB 86 after 72 hrs; details: NCIB 86, 72 h; how it was run: as §2

| SMILES | inhibition zone (IZ) [1] [mm] | MIC (Bacillus cereus [2]) [µg/mL] | MIC (Klebsiella pneumoniae [3]) [µg/mL] | MIC (Shigella dysenteriae [4]) | inhibition zone (IZ) (Staphylococcus aureus [5]) [mm] | inhibition zone (IZ) (Bacillus subtilis [6]) [mm] | MIC (Staphylococcus aureus [7]; NCIB 8588, 72 h) [µg/mL] | inhibition zone (IZ) (Escherichia coli [8]) [mm] | inhibition zone (IZ) (Bacillus cereus [9]) [mm] | inhibition zone (IZ) (Candida albicans) [mm] | inhibition zone (IZ) (Shigella dysenteriae [10]) [mm] | inhibition zone (IZ) (Bacillus anthracis [11]) [mm] | inhibition zone (IZ) (Pseudomonas fluorescens) [mm] | MIC (Bacillus subtilis [12]) [µg/mL] | MIC (Bacillus anthracis [13]) | inhibition zone (IZ) (Pseudomonas aeruginosa) [mm] | MIC [14] [µg/mL] | inhibition zone (IZ) (Klebsiella pneumoniae [15]) [mm] | MIC (Escherichia coli [16]) [µg/mL] | MIC (Staphylococcus aureus [7]) |
| --- | --- | --- | --- | --- | --- | --- | --- | --- | --- | --- | --- | --- | --- | --- | --- | --- | --- | --- | --- | --- |
| O=c1[nH]c2ccccc2nc1NN=C1c2ccccc2Cc2ccccc21 | 18 | 7.8 (≈ 22.1 µM) | 7.8 (≈ 22.1 µM) | inactive | 14 | 12 | 15.6 (≈ 44.3 µM) | 20 | 25 | 9 | 0 | 14 | 0 | 31.3 (≈ 88.8 µM) | 31.3 µg/mL (≈ 88.8 µM) | 15 | 15.6 (≈ 44.3 µM) | 21 | 15.6 (≈ 44.3 µM) |  |
| O=c1[nH]c2ccccc2nc1NN=C1CCCC1 | 14 | 15.6 (≈ 64.4 µM) | 15.6 (≈ 64.4 µM) | 62.5 µg/mL (≈ 258 µM) | 0 | 12 |  | 17 | 20 | 29 | 12 | 10 | 10 | 31.3 (≈ 129 µM) | 125 µg/mL (≈ 516 µM) | 0 | 62.5 (≈ 258 µM) | 14 | 31.3 (≈ 129 µM) | inactive |
| O=c1[nH]c2ccccc2nc1NN=C1CCCCC1 | 15 | 15.6 (≈ 60.9 µM) | 15.6 (≈ 60.9 µM) | 125 µg/mL (≈ 488 µM) | 19 | 16 | 15.6 (≈ 60.9 µM) | 11 | 25 | 21 | 10 | 0 | 12 | 31.3 (≈ 122 µM) | inactive | 0 | 31.3 (≈ 122 µM) | 17 | 62.5 (≈ 244 µM) |  |
| CC12CCC(C/C1=N\Nc1nc3ccccc3[nH]c1=O)C2(C)C (configuration not stated) | 14 | 62.5 (≈ 201 µM) | 31.3 (≈ 101 µM) | inactive | 11 | 16 | 62.5 (≈ 201 µM) | 18 | 10 | 21 | 0 | 5 | 0 | 15.6 (≈ 50.3 µM) | 125 µg/mL (≈ 403 µM) | 13 | 31.3 (≈ 101 µM) | 16 | 15.6 (≈ 50.3 µM) |  |
| C/C(=N\Nc1nc2ccccc2[nH]c1=O)c1cc2cc(Cl)ccc2oc1=O | 30 | 7.8 (≈ 20.5 µM) | 7.8 (≈ 20.5 µM) | 15.6 µg/mL (≈ 41 µM) | 32 | 33 | 15.6 (≈ 41 µM) | 30 | 30 | 14 | 19 | 25 | 10 | 7.8 (≈ 20.5 µM) | 7.8 µg/mL (≈ 20.5 µM) | 14 | 7.8 (≈ 20.5 µM) | 32 | 7.8 (≈ 20.5 µM) |  |
| O=C1Nc2ccc(Br)cc2/C1=N/Nc1nc2ccccc2[nH]c1=O | 22 | 62.5 (≈ 163 µM) | 31.3 (≈ 81.5 µM) | 125 µg/mL (≈ 325 µM) | 20 | 13 | 15.6 (≈ 40.6 µM) | 13 | 15 | 15 | 11 | 8 | 11 | 62.5 (≈ 163 µM) | 125 µg/mL (≈ 325 µM) | 0 | 15.6 (≈ 40.6 µM) | 15 | 62.5 (≈ 163 µM) |  |
| CC/C(C)=N\Nc1nc2ccccc2[nH]c1=O | 17 | 7.8 (≈ 33.9 µM) | 62.5 (≈ 271 µM) | inactive | 19 | 16 | 15.6 (≈ 67.7 µM) | 21 | 25 | 22 | 0 | 12 | 0 | 31.3 (≈ 136 µM) | 62.5 µg/mL (≈ 271 µM) | 0 | 31.3 (≈ 136 µM) | 19 | 31.3 (≈ 136 µM) |  |
| NNc1nc2ccccc2[nH]c1=O | 15 | 15.6 (≈ 88.5 µM) | 125 (≈ 710 µM) | 125 µg/mL (≈ 710 µM) | 24 | 20 | 125 (≈ 710 µM) | 25 | 28 | 18 | 22 | 24 | 0 | 15.6 (≈ 88.5 µM) | 15.6 µg/mL (≈ 88.5 µM) | 15 | 15.6 (≈ 88.5 µM) | 10 | 15.6 (≈ 88.5 µM) |  |
